Test system: HepG2
Test: Antiproliferative activity against human HepG2 cells assessed as growth inhibition at 10 ug/ml after 48 hrs by MTT assay
Assay type: functional
Conditions: HepG2, 48 h
Procedure, shortened: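 Cell lines from ATCC, grown in MEM-EBSS with 10% FBS and 1% penicillin-streptomycin at 37 °C, 5% CO2. Seeded at 4000 cells/well, left 24 h, then exposed to a concentration series for 48 h. Growth read by MTT. Percent inhibition was computed at each concentration and IC50 derived from it. Triplicate determinations, reported as mean SD.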

Structure (SMILES)	inhibition at 10 µg/mL [%]
OCCCC[C@@H]1[C@H]2CCCN3CCC[C@@H](CN1Cc1ccccc1)[C@@H]23	31
COCCCC[C@@H]1[C@H]2CCCN3CCC[C@H](CN1Cc1ccccc1)[C@@H]23	4.4
COC(=O)CCC[C@H]1NC[C@H]2CCCN3CCC[C@H]1[C@H]23	33.4
CCCN1C[C@H]2CCCN3CCC[C@@H]([C@H]23)[C@H]1CCCC(=O)OC	24.9
COC(=O)CCC[C@@H]1[C@H]2CCCN3CCC[C@H](CN1CC(C)C)[C@@H]23	26.8
COC(=O)CCC[C@@H]1[C@H]2CCCN3CCC[C@H](CN1Cc1ccccc1F)[C@@H]23	60.8
COC(=O)CCC[C@@H]1[C@H]2CCCN3CCC[C@H](CN1Cc1cccc(F)c1)[C@@H]23	81.8
COC(=O)CCC[C@@H]1[C@H]2CCCN3CCC[C@H](CN1Cc1ccc(F)cc1)[C@@H]23	73.1
COC(=O)CCC[C@@H]1[C@H]2CCCN3CCC[C@H](CN1Cc1cccc(Cl)c1)[C@@H]23	84.9
COC(=O)CCC[C@@H]1[C@H]2CCCN3CCC[C@H](CN1Cc1ccc(Br)cc1)[C@@H]23	89.6
COC(=O)CCC[C@@H]1[C@H]2CCCN3CCC[C@H](CN1Cc1ccncc1)[C@@H]23	29.9
COC(=O)CCC[C@@H]1[C@H]2CCCN3CCC[C@H](CN1Cc1ccco1)[C@@H]23	16.6
CCCN1C[C@H]2CCCN3CCC[C@@H]([C@H]23)[C@H]1CCCC(=O)O	25.3
CC(C)CN1C[C@H]2CCCN3CCC[C@@H]([C@H]23)[C@H]1CCCC(=O)O	10.7
O=C(O)CCC[C@@H]1[C@H]2CCCN3CCC[C@H](CN1Cc1ccccc1)[C@@H]23	1.5
O=C(O)CCC[C@@H]1[C@H]2CCCN3CCC[C@H](CN1Cc1ccccc1F)[C@@H]23	1.6
O=C(O)CCC[C@@H]1[C@H]2CCCN3CCC[C@H](CN1Cc1cccc(F)c1)[C@@H]23	25.2
O=C(O)CCC[C@@H]1[C@H]2CCCN3CCC[C@H](CN1Cc1ccc(F)cc1)[C@@H]23	2
O=C(O)CCC[C@@H]1[C@H]2CCCN3CCC[C@H](CN1Cc1cccc(Cl)c1)[C@@H]23	22.8
O=C(O)CCC[C@@H]1[C@H]2CCCN3CCC[C@H](CN1Cc1ccc(Cl)cc1)[C@@H]23	3.5
O=C(O)CCC[C@@H]1[C@H]2CCCN3CCC[C@H](CN1Cc1ccc(Br)cc1)[C@@H]23	24.9
O=C(O)CCC[C@@H]1[C@H]2CCCN3CCC[C@H](CN1Cc1ccncc1)[C@@H]23	22.3
NC(=O)CCC[C@@H]1[C@H]2CCCN3CCC[C@H](CN1Cc1ccc(Cl)cc1)[C@@H]23	1.7
CCCN1C[C@H]2CCCN3CCC[C@@H]([C@H]23)[C@H]1CCCCO	0.9
